# A selection: hits, their analogues and other compounds. The true share with any hit is near 0.3%.
# Ab BasE inh = BasE siderophore enzyme inhibitors, primary screen, biochemical, Acinetobacter baumannii ATCC 17978, fluorescence polarization | purified BasE, fluorescence polarization binding displacement | inhibition, % (no concentration beside the values) | 84,000 compounds, 0.1% hits; in the data active = inhibition above about 25%, passing the limit was not always enough;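 note: 0% = negative plate control signal and 100% = positive plate control signal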
# LANA-nucl inh = inhibitors of KSHV LANA-nucleosome binding, primary screen, biochemical, fluorescence polarization, FITC-LANA1-23, chicken nucleosomes. FITC-LANA1-23 / chicken nucleosome fluorescence polarization; stronger effect = lower value. z-score (no concentration beside the values). 51,000 compounds, 0.3% hits;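 active = both repeat wells score below -2 in polarization z-score versus plate sample wells, excluding overly bright wells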
#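 System – purified chicken nucleosomes with FITC-labelled LANA N-terminal peptide (1-23) · Amount – 240 nM purified chicken nucleosomes (480 nM peptide binding sites), final · Also added – 50 nM FITC-LANA1-23 probe · Medium – TEN-BT buffer, pH 7.5 · Incubation – compound with peptide–nucleosome mix 10–45 min at room temperature · Detection – fluorescence polarization, ex 480 nm, em 535 nm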
# * hit, by the source's call; . = no result shown; ! = a repeat was not active.
SMILES,Ab BasE inh,LANA-nucl inh
O=C(Cn1cc(/C=C2\NC(=S)N(c3ccccc3)C2=O)c2ccccc21)NCc1ccco1,13.2,-2.29*
O=C(CN1CCN(c2ccc(O)cc2)CC1)Nc1cc(C(F)(F)F)ccc1N1CCOCC1,2.7,.
S=c1[nH]nc(-c2ccc3c(c2)OCO3)o1,2.4,.
CN=C1SC(CC(=O)Nc2ccc(Br)cc2)C(=O)N1/N=C/c1cccs1 (configuration not stated),0.0,.
CN(C)c1ccc(C(CNC(=O)c2ccc3c(c2)OCO3)N2CCc3ccccc32)cc1 (configuration not stated),-1.4,0.0805
CCCCSC1=C(C#N)C(=O)NC(c2ccc(OC)cc2)S1 (configuration not stated),4.0,-0.364
CCCCCCSc1s[nH]c(=O)c1C#N,84.8*,-1.16
N#CC(C(=O)Nc1ccccc1)=C1Nc2ccccc2N1,31.1*,.
COc1ccc2o/c(=N\O)c(C(N)=O)cc2c1,-0.1,-0.512
O=C1CN(C(=O)CC2c3ccccc3-c3ccccc32)CC(=O)N1,43.0*,-0.663
O=C1CSc2sc(=S)sc2S1,28.2*,.
O=C(CSc1n[nH]c(Cc2ccccc2)n1)NC1CCCCC1,1.8,-2.4*
S=c1[nH]ncc2ccccc12,0.8,.
C=CCn1c(=O)[nH]c2nc3cc(N=CN(C)C)ccc3nc2c1=O,26.0,-5.8*
CCOC(=O)c1c(C)n(C)c2ccc(O)cc12,0.3,-0.103
Cc1cc(C(=O)COC(=O)Cn2cncn2)c(C)n1-c1ccc(F)cc1,2.1,.
O=C1CCCC2=C1C(c1cccc(Br)c1)Nc1ccccc1N2 (configuration not stated),-1.6,.
CC1Sc2ccc(C(=O)N(C)Cc3cccnc3)cc2NC1=O (configuration not stated),1.0,.
S=c1[nH]c2cc(Cl)c3cccnc3c2o1,51.3*,2.53
Oc1ccc(/C=N/NC(=S)Nc2ccc(Cl)cc2Cl)c(O)c1O,33.9*,.
CCCCn1cnc2cc(NCc3ccncc3)ccc21,12.8,-0.392
CCc1nn(C)c2c(=O)c(=O)c2n(C)[nH]1,12.5,.
CN(C)C(=O)CCN1C(=O)C2C3C=CC(C3)C2C1=O (configuration not stated),1.5,-0.531
COc1ccc(CSC2=C(C#N)C(=O)NC3(CCCCC3)S2)cc1,38.9*,.
O=C(CN1CCN(c2ccc(S(=O)(=O)N3CCCC3)cn2)CC1)Nc1ccc(Cl)c(C(F)(F)F)c1,3.4,.
SMILES,Ab BasE inh,LANA-nucl inh
CCC1CSC(Nc2cccc(Cl)c2)=N1 (configuration not stated),0.9,.
O=C1N/C(=N/N=C\c2[nH]ncc2Br)SC1c1ccccc1 (configuration not stated),26.8*,0.817
Cc1nc(SCC(=O)NC2CCCC2)[nH]c(=O)c1Cc1ccccc1,1.1,1.28
Cc1cc(-c2csc(N)n2)c(C)n1-c1ccc2c(c1)OCO2,-3.0,.
CC(=O)[C@]1(O)Cc2c(O)c3c(c(O)c2[C@@H](O[C@H]2C[C@H](N)[C@H](O)[C@H](C)O2)C1)C(=O)c1ccccc1C3=O,.,-10.3*!
C=CCN1C(=O)NC(=O)/C(=C\c2cn(Cc3ccccc3)c3ccccc23)C1=O,4.0,.
O=C(N/N=C1\CCS(=O)(=O)c2ccc(F)cc21)c1ccc(O)cc1,55.1*,.
N#Cc1c(=O)n(O)c2ccccc2[n+]1[O-],2.1,-12.7*
CC(=O)N1CC=C2C(C#N)=C(N)C(C#N)(C#N)C(Cc3ccccc3)C2C1 (configuration not stated),-0.3,-0.782
Clc1ccc2c(c1)CCN2,0.2,0.315
CCSC1=NC2(CCCCC2)Nc2ccccc21,0.4,.
CN1c2ccccc2C(=O)/C(=N\Nc2ccccc2Cl)S1(=O)=O,-1.3,-2.39*
CS(=O)(=O)CC(=O)c1ccc(Cl)c(Cl)c1,.,-0.467
Nc1cc[n+](CC(O)CO)cc1 (configuration not stated),-90.3,-3.07*

# Screens (PubChem BioAssay)
